Experiments:
[1] = Plasma pharmacokinetics in rats after intravenous injection; type: in vivo, Sprague Dawley (SD) rats
Method in brief: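 Male SD rats (220–250 g), fasted overnight and randomized (n=6/group), got 6 mg/kg iv of free or lipid-carrier-formulated ester. An automated collector drew blood at 2–300 min, with saline volume replacement. Plasma was prepared cold and stored at −80°C, then extracted with ice-cold acetonitrile plus internal standard, dried under nitrogen and reconstituted in methanol. LC-MS measured the parent ester and its hydrolysed metabolite.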

rat liver microsomes = conditions: cited from earlier work
human liver microsomes = conditions: cited from earlier work

## CC1(C)C2CCC1(C)C(OC(=O)C(O)Cc1ccc(O)c(O)c1)C2 (stereo not shown) [DBZ, 1,7,7-trimethylbicyclo[2.2.1]heptan-2-yl 3-[3,4-dihydroxyphenyl]-2-hydroxy-propanoate]
[1]; analyte DBZ, rats, intravenous, 6 mg/kg
  MRT0–∞ of plasma DBZ: 0.149±0.015 H
[1]; preliminary pharmacokinetic studies in rats
  Elimination from the blood circulation after injection: eliminated quickly
Rat liver microsomes
  Metabolism by the liver microsomal enzymes: metabolized quickly
Human liver microsomes
  Metabolism by the liver microsomal enzymes: metabolized quickly
